# Out of some 2,500 compounds screened, about 1,200 (48%) were called active.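 Rule for the calls: active = mean activation above the low control average plus 3 SD, as set in the primary screen (cut at about 12% in these data); inactive = the rest.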 The set was probably picked from earlier hits. The list shows a part of the results.
# Biological target: Troponin I, cardiac muscle (Homo sapiens) + Troponin T, cardiac muscle (Homo sapiens) + Troponin C, slow skeletal and cardiac muscles (Homo sapiens) (UniProt P19429+P45379+P63316)
# Assay: cardiac RTF calcium sensitivity activators, confirmation, biochemical, IANBD-TnC fluorescence, triplicate (AID 504383);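 note: 0% = DMSO at 0.472 mM calcium and 100% = DMSO at 2.9 mM calcium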
# Conditions: IANBD-labeled cardiac RTF, Ca2+ sensitivity fluorescence; at 7.2 µM; stronger effect = higher value; scaled from EC20 to saturating calcium; tested at EC20 calcium, 0.472 mM
# Procedure, shortened: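 Test system: labelled regulated thin filament protein complex. Dosing: single nominal compound dose of 7.2 µM. Benchmarks: EC20 and EC100 calcium wells. Read-out basis: fluorescence gain scaled between EC20 and EC100 calcium controls. Probe or stimulus: submaximal calcium at 0.472 mM (EC20). Technique: fluorescence. Times: 15 min compound exposure, 25 °C.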
row,SMILES,activation
1,CCN(CC)c1ccc2oc(=O)c(C)nc2c1,364% (active)
2,COC(=O)Cn1cc(/C=C/c2cc[n+](C)cc2)c2ccccc21,16.8% (active)
3,CCCCN(C(=O)c1ccc([N+](=O)[O-])o1)c1c(N)n(CCCC)c(=O)[nH]c1=O,5.49% (inactive)
4,C=CCN1C(=O)C(Cc2cccc(Cl)c2)S/C1=N/N=C/c1ccco1 (stereo unspecified),6.48% (inactive)
5,COc1ccc(-c2cc3ncc(-c4ccccc4)c(N)n3n2)cc1,15.2% (active)
6,C[C@H](CO)NC(=O)[C@@H]1C[C@H]1[C@@H](NP(=O)(c1ccccc1)c1ccccc1)c1ccccc1,1.68% (inactive)
7,NS(=O)(=O)c1ccc(-c2ccc(/C=C3\SC(=S)N(C4CCS(=O)(=O)C4)C3=O)o2)cc1 (stereo unspecified),17.8% (active)
8,N#C/C(=C\N1CCN(Cc2ccc3c(c2)OCO3)CC1)c1nc2ccccc2s1,17.4% (active)
9,O=S(=O)(c1ccc(NC(=S)Nc2ccccc2)cc1)N1CCOCC1,24.5% (active)
10,NC(=O)CC[C@@H]1NC(=O)[C@H](Cc2ccc(O)cc2)NC(=O)c2cc([N+](=O)[O-])cc(F)c2OCC[C@@H](C(N)=O)NC1=O,0.64% (inactive)
11,N#C/C(=C/c1ccc(N2CCOCC2)o1)c1nc2ccccc2[nH]1,11.4% (inactive)
12,CC(C)(C)c1cc(NCc2ccccn2)n2ncc(-c3ccc(Cl)cc3)c2n1,7.76% (inactive)
13,COc1ccc(/C=C2\SC(=S)N(CCCC(=O)Nc3ccccc3C(=O)O)C2=O)cc1OC,28.5% (active)
14,C[n+]1ccc(/C=C/c2c[nH]c3ccc(F)cc23)cc1,5.69% (inactive)
15,CCOC(=O)c1cnc2c(C)c(Cl)ccc2c1N1CCOCC1,80.7% (active)
16,CCc1ccc(C(=O)Nc2cccnc2Oc2ccc(Cl)cc2)cc1,22% (active)
17,OCCN=C1CCCc2c1[nH]c1ccc(Cl)cc21,10.9% (inactive)
18,O=C(N/N=C/c1ccc([N+](=O)[O-])cc1)c1cc(-c2ccc3c(c2)OCO3)n[nH]1,0.5% (inactive)
19,CCOC(=O)c1sc(N)c(C#N)c1COC(=O)CNC(=O)c1ccccc1,8.8% (inactive)
20,Nc1c(C(=O)c2ccc(Cl)cc2)sc2nsc(SCCN3CCOCC3)c12,12.7% (active)
21,Nc1c(S(=O)(=O)c2ccccc2)c2nc3ccccc3nc2n1/N=C/c1ccco1,4.69% (inactive)

row,SMILES,activation
1,COc1cc2cc(CN(Cc3cccnc3)C(=O)NCc3ccccc3)c(=O)[nH]c2cc1OC,324% (active)
2,CCSc1nnc(-c2sc3nnc(-c4ccccc4)c(-c4ccccc4)c3c2N)o1,6.28% (inactive)
3,CSc1ccc(Cl)c(C(=O)NNC(=O)c2csc(N3CCOCC3)n2)c1,9.67% (inactive)
4,CCC(=O)Nc1ccc2oc(-c3cccnc3)nc2c1,210% (active)
5,O=C(Nc1ccccc1)c1ccc(NCCc2ccccc2)c([N+](=O)[O-])c1,5.71% (inactive)
6,COC(=O)C/C(O)=C(/N=Nc1cccc(C(F)(F)F)c1)C(=O)OC,9.06% (inactive)
7,N#Cc1c(NC(=O)/C=C/C(=O)O)sc2c1CCN(Cc1ccccc1)C2,13.4% (active)
8,COc1ccc(N=Nc2nc3ccc(Br)cc3n2C)cc1,10.6% (inactive)
9,CC1=NN(c2ccc(Br)cc2)C(=O)/C1=C/c1ccc(-c2ccccc2C(=O)O)o1,10.1% (inactive)
10,Cc1cn2c(N)c(C=C3C=C(Cl)C(=O)C(Cl)=C3)c(=O)nc2s1,17.6% (active)
11,Oc1[nH]c(=S)sc1/C=C1\C(c2ccccc2)=Nc2ccccc21,10% (inactive)
12,Cc1onc(-c2ccccc2)c1C(=O)Nc1nc(-c2cc(F)ccc2F)cs1,-0.1% (inactive)
13,CCN(CC)c1ccc2c(Cl)c(Br)c(=O)oc2c1,8.56% (inactive)
14,Cc1nnc(NC(=O)CSc2ncnc3c2cnn3-c2ccccc2C)s1,14% (active)
15,Fc1ccc(CNCc2ccc(Br)cc2)cc1,10.4% (inactive)
16,COc1ccc(C(=O)/C=C/c2cn(CC(O)CN3CCOCC3)c3ccccc23)cc1 (stereo unspecified),21.6% (active)
17,CC(=O)c1nnn(-c2cccc(C#N)c2)c1C,1.86% (inactive)
18,Cc1cc(C=C2C(=O)c3ccccc3C2=O)c(C)n1-c1ccc(Cl)cc1,13.3% (active)
19,C=CCn1c(O)c(CN2CCN(Cc3ccccc3)CC2)c(C)c(C#N)c1=O,3.99% (inactive)
20,C=CCn1c(C)c(/C=C/c2cc[n+](C)cc2)c2ccccc21,38.7% (active)
21,COc1ccc2c(c1)cc(C(=O)N[C@@H](CCSC)C(=O)N1CCC[C@H]1C(=O)O)n2C,20.4% (active)

row,SMILES,activation
1,Cc1ncn(C23CC4CC(CC(C4)C2)C3)n1,4.82% (inactive)
2,O=C(COc1ccccc1)NC(=S)Nc1cccc(NC(=O)c2ccccc2Cl)c1,7.06% (inactive)
3,O=C(Nc1ccc(S(=O)(=O)Nc2ncccn2)cc1)c1nn(Cc2ccccc2)c(=O)c2ccccc12,736% (active)
4,Nc1c(C(=O)Nc2nccs2)sc2nc(-c3cccs3)cc(C(F)(F)F)c12,10.7% (inactive)
5,Cc1cccc(CN2C(=O)N/C(=C/c3ccc(C)s3)C2=O)c1,8.39% (inactive)
6,CS/C(=N\S(=O)(=O)c1cccs1)Nc1cccc(Cl)c1C,61.5% (active)
7,NC(=O)c1c(N)sc2c1CCCCC2,7.59% (inactive)
8,COC(=O)C(=N/Nc1ccccc1C(=O)OC)/C(C)=N/O,35.7% (active)
9,C=CCN(C(=O)CNS(=O)(=O)c1ccccc1)C(C(=O)NCCOC)c1ccncc1 (stereo unspecified),16.9% (active)
10,CN(C)/C=C1\C=C2C(=O)c3ccccc3N2C1=O,87.3% (active)
11,O=C(Cn1cc(/C=N/NC(=O)c2cccc3ccccc23)c2ccccc21)Nc1ccc(F)cc1,56.1% (active)
12,O=C(O)c1ccc(O)c(O)c1,7.5% (inactive)
13,CCOC(=O)c1nc2cc3n(c(CC(C)C)c-2c1C)CC(C)=C3C,1.31% (inactive)
14,Cc1cc(=O)oc(C)c1C(=O)Nc1ccc2ncccc2c1,6.03% (inactive)
15,CCCCCCc1cc2cc(-c3nnc(-c4ccccc4O)o3)c(=O)oc2cc1O,14.4% (active)
16,O=C1c2ccccc2-c2onc3ccc(NCc4ccco4)c1c23,1.47% (inactive)
17,CCc1cc(=O)n2c([nH]c3ccccc32)c1C#N,3.83% (inactive)
18,CCOC(=O)C(C(=O)Nc1cccc(C)n1)C1CCCCC1 (stereo unspecified),7.01% (inactive)
19,O=C(NCCCN1CCCC1=O)c1cccc(S(=O)(=O)Nc2ccc(Br)cc2)c1,10% (inactive)

# — PubChem BioAssay AID504383 (The Scripps Research Institute Molecular Screening Center, 2011)
